How the values were obtained:
[1] = Intrinsic clearance in rat hepatocytes assessed per 10^6 cells by LC-MS/MS analysis; type: ADME, cell-based, Hepatocyte
How it was run: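 Rat hepatocyte incubation, samples analysed by LC/MS/MS; intrinsic clearance reported in µL/min/1 million cells.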

[2] = Distribution coefficient, logD of compound; type: physicochemical; settings: octanol/water
[3] = Intrinsic clearance in human liver microsomes assessed per mg protein by LC-MS/MS analysis; type: ADME, Microsome
[4] = Cmax in NMRI mouse at 10 mg/kg, ip measured up to 24 hrs by LC-MS/MS analysis; type: ADME, organism-based; design: dose 10 mg/kg, route intraperitoneal; settings: in vivo
[5] = Half life in NMRI mouse at 10 mg/kg, ip measured up to 24 hrs by LC-MS/MS analysis; type: ADME, organism-based; settings: in vivo
[6] = Ratio of drug concentration in brain to blood in NMRI mouse at 10 mg/kg, ip measured at 0.5 hrs by LC-MS/MS analysis; type: ADME, organism-based; settings: brain and blood, read-out: BBR
[7] = Ratio of drug concentration in brain to blood in NMRI mouse at 10 mg/kg, ip measured at 4 hrs by LC-MS/MS analysis; type: ADME, organism-based; settings: brain and blood, read-out: BBR
[8] = in vivo; settings: NMRI, mouse, ip, 10 mg/kg

hepatocyte CLint [1] [µL/min/10^6 cells] | logD [2] | Structure (SMILES) | further results
45 | 3.8 | CNc1nccc(-c2cc3c4c(n[nH]c4c2)Nc2ccccc2O3)n1 | 
44 | > 4.4 | CN(C)c1cc(-c2cc3c4c(n[nH]c4c2)Nc2ccccc2O3)nc(N)n1 | 
73 | 3.8 | Nc1cc(-c2cc3c4c(n[nH]c4c2)Nc2ccccc2O3)ncn1 | 
29 | > 3.9 | CN(C)c1nccc(-c2cc3c4c(n[nH]c4c2)Nc2ccccc2O3)n1 | 
56 | 4.1 | Nc1ccnc(-c2cc3c4c(n[nH]c4c2)Nc2ccccc2O3)n1 | 
68 | 3.5 | c1ccc2c(c1)Nc1n[nH]c3cc(-c4ccncn4)cc(c13)O2 | 
47 |  | c1ccc2c(c1)Nc1n[nH]c3cccc(c13)O2 | logD ([2]; read-out: logD): > 4
41.4 |  | COCc1cc(-c2cc3c4c(n[nH]c4c2)Nc2ccccc2O3)nc(N)n1 | 
16 | 3.4 | CN1CCN(c2cc(-c3cc4c5c(n[nH]c5c3)Nc3ccccc3O4)nc(N)n2)CC1 | 

The next lines start with the molecule.

Structure (SMILES) | hepatocyte CLint [1] [µL/min/10^6 cells] | logD [2] | further results
Nc1cccc(-c2cc3c4c(n[nH]c4c2)Nc2ccccc2O3)n1 | 220 | 3.7 | 
CCOc1cc(-c2ccnc(N)n2)cc2[nH]nc(N)c12 |  | 1.7 | CLH [3]: 25 µL/min; Cmax [4]: 3603 ng/mL; t1/2 [5]: 53.6 min; Kp at 0.5 h [6]: 0.155; Kp at 4 h [7]: 0.214; Tmax at 24 h [8]: 15 to 300 min
CNc1cc(-c2cc3c4c(n[nH]c4c2)Nc2ccccc2O3)nc(N)n1 | 45 | > 4.2 | 
Nc1nc(-c2cc3c4c(n[nH]c4c2)Nc2ccccc2O3)cc(N2CCCCC2)n1 | 25 | 4.6 | 
CCNc1cc(-c2cc3c4c(n[nH]c4c2)Nc2ccccc2O3)nc(N)n1 | 26 |  | 
Cn1nc2c3c(cc(-c4ccnc(N)n4)cc31)Oc1ccccc1N2 | 12 | > 4.3 | Cmax [4]: 615 ng/mL; t1/2 [5]: 63.6 min; Kp at 0.5 h [6]: 2.39; Kp at 4 h [7]: 2.12; Tmax at 24 h [8]: 15 to 300 min
CC(C)Nc1cc(-c2cc3c4c(n[nH]c4c2)Nc2ccccc2O3)nc(N)n1 | 32 | 4.9 | 
Nc1nccc(-c2cc3c4c(n[nH]c4c2)N[C@@H]2CCC[C@H]2O3)n1 |  |  | hepatocyte CLint ([1]; read-out: CLH): 52 µL/min/1e6 cells; logD ([2]; read-out: logD): 2.8
